Consider 26 compounds from PubChem BioAssay AID504837 (Johns Hopkins Ion Channel Center, 2011).

Several values for one entry are separate records, joined by “and”; a condition that tells them apart may be missing. Equal values may be shown once. Activity calls are given as the source filed them.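 Rule for the calls: active = lowers KCNQ2 potassium channel current at one or more tested doses and a dose response curve can be fitted; inactive = no current drop at any dose, or no curve.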

By IC50 is commonly meant the concentration that gives 50% inhibition.

The target of the first assay is Potassium voltage-gated channel subfamily KQT member 2 (Rattus norvegicus) (UniProt O88943). In words: KCNQ2 channel current inhibitors, SAR follow-up, orthogonal assay for KCNQ2 inhibitor project, automated electrophysiology, CHO cells (AID 504837). The following applies: automated patch clamp current. In a few lines: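 Repeats – quadruplicate per concentration · System – KCNQ2-expressing CHO cells · Read-out basis – percent current change relative to pre-compound current · Dosing – multiple compound concentrations · Probe or stimulus – voltage step from -90 mV holding to +40 mV, 2,000 ms · Detection – automated perforated-patch clamp (amphotericin B), steady-state current at +40 mV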
Chain of Potassium voltage-gated channel subfamily KQT member 2 (Rattus norvegicus) (O88943 whole entry, looked up): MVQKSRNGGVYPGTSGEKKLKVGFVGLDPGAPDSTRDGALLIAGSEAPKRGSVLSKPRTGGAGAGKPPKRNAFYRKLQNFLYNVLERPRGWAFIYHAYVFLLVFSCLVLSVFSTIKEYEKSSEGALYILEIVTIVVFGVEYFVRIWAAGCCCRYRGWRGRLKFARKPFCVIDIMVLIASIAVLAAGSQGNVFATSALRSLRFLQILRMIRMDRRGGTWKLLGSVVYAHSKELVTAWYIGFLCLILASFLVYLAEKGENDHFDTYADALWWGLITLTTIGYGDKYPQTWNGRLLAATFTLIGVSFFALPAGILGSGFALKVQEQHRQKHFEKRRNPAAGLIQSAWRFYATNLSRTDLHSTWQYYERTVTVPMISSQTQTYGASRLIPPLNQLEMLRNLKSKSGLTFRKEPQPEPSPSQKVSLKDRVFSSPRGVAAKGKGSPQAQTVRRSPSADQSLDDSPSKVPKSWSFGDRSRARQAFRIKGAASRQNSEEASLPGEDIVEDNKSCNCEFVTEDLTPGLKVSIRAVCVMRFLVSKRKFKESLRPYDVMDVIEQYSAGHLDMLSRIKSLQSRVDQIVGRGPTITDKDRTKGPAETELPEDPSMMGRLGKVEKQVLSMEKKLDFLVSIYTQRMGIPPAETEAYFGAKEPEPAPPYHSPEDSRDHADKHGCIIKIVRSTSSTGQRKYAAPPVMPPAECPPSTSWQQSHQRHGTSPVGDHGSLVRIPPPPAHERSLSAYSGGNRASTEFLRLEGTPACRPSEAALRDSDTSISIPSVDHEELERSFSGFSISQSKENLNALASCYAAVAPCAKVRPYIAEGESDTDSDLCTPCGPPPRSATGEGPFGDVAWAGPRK
As to `O=C(NCC(c1cccs1)N1CCOCC1)C12CC3CC(CC(C3)C1)C2` (configuration not stated), the half-maximal inhibitory concentration (IC50) was 910 nM and 440 nM.

On to `O=C(NCC(c1cccs1)N1CCOCC1)C1CCCCC1` (configuration not stated), for which the IC50 is 2930 nM.

For the compound `O=C(NCC(c1ccco1)N1CCOCC1)C(c1ccccc1)c1ccccc1` (configuration not stated), the IC50 is 1200 nM.

As to `O=C(CC1CCCCC1)NCC(c1cccs1)N1CCOCC1` (configuration not stated), the IC50 was 1730 nM.

As for `CC1Oc2ccccc2OC1C(=O)NCC(c1cccs1)N1CCOCC1` (configuration not stated), the IC50 was 8360 nM.

Take `Cc1ccc(OCCC(=O)NCC(c2cccs2)N2CCOCC2)cc1` (configuration not stated): the IC50 is 8980 nM.

For the compound `O=C(NC[C@@H](c1cccs1)N1CCOCC1)C12CC3CC(CC(C3)C1)C2`, the IC50 was 140 nM.

`O=C(NC[C@H](c1cccs1)N1CCOCC1)C12CC3CC(CC(C3)C1)C2`: the IC50 was 8480 nM.

As to `CC1(C(=O)NCC(c2cccs2)N2CCOCC2)CC1(Cl)Cl` (configuration not stated), the IC50 is 9510 nM.

As to `O=C(NCC(c1cccs1)N1CCOCC1)C1COc2ccc(Cl)cc2C1` (configuration not stated), the IC50 was 3200 nM.

The same assay, now with this note: automated patch clamp current, at 30 µM (top of the series).
On to `CC(C)(C)c1ccc(OCCC(=O)NCC(c2cccs2)N2CCOCC2)cc1` (configuration not stated), for which the “current change, negative = inhibition” value was “inactive”.

As to `CC(C)CC(=O)NCC(c1cccs1)N1CCOCC1` (configuration not stated), the “current change, negative = inhibition” value was “inactive”.

Take `CCCCC1CCC(C(=O)NC[C@@H](c2ccco2)N2CCOCC2)CC1` (some centres not stated): the “current change, negative = inhibition” value is “inactive”.

As for `Cc1ccc(C(CNC(=O)C2CCC2)N2CCOCC2)o1` (configuration not stated), the “current change, negative = inhibition” value was “inactive”.

For `O=C(NCC(c1ccco1)N1CCOCC1)C1CCCCC1` (configuration not stated), the “current change, negative = inhibition” value is “inactive”.

Turning to `CC(C)C(=O)NCC(c1cccs1)N1CCOCC1` (configuration not stated), the “current change, negative = inhibition” value was “inactive”.

With `CN1CCN(C(CNC(=O)CC(C)(C)C)c2cccs2)CC1` (configuration not stated), the “current change, negative = inhibition” value is “inactive”.

Consider `CCCCC1CCC(C(=O)NCC(c2ccco2)N2CCOCC2)CC1` (configuration not stated), for which the “current change, negative = inhibition” value is “inactive”.

Turning to `Cc1ccc(C(CNC(=O)C2(C)CC2(Cl)Cl)N2CCOCC2)o1` (configuration not stated), the “current change, negative = inhibition” value was “inactive”.

On to `CN1CCN(C(CNC(=O)C23CC4CC(CC(C4)C2)C3)c2cccs2)CC1` (configuration not stated), for which the “current change, negative = inhibition” value is “inactive”.

Turning to `O=C(NCC(c1ccco1)N1CCOCC1)C1CC1` (configuration not stated), the “current change, negative = inhibition” value was “inactive”.

Take `Cc1ccc(OCC(=O)NCC(c2cccs2)N2CCOCC2)cc1` (configuration not stated): the “current change, negative = inhibition” value was “inactive”.

`Cc1ccc(OCCC(=O)NCC(c2cccs2)N2CCOCC2)cc1` (configuration not stated): the “current change, negative = inhibition” value was “inactive”.

Turning to `CC(C)(C)C1CCC(C(=O)NCC(c2cccs2)N2CCOCC2)CC1` (configuration not stated), the “current change, negative = inhibition” value was “inactive”.

For the compound `CCC(CC)C(=O)NCC(c1ccco1)N1CCOCC1` (configuration not stated), the “current change, negative = inhibition” value was “inactive”.

On to `COc1ccccc1C(=O)NCC(c1cccs1)N1CCOCC1` (configuration not stated), for which the “current change, negative = inhibition” value is “inactive”.

As for `CC(C)(C)C(=O)NCC(c1cccs1)N1CCOCC1` (configuration not stated), the “current change, negative = inhibition” value is “inactive”.
